Legend:
Mus musculus [1] = test: Anticonvulsant activity in Swiss mouse model of 6 Hz psychomotor seizure mode assessed as protection against seizures at 100 mg/kg, ip dosed 0.5 hrs before 6 Hz electrical stimulation by 6 Hz test; assay type: functional
In short: (§1)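 Mice were dosed i.p. at a fixed 300 or 100 mg/kg (6 Hz: 100 mg/kg only). Protection was then scored against MES, sc PTZ or 6 Hz seizures at pretreatment times of 0.25, 0.5, 1 and 2 h. Groups were four mice, scored as number protected / number tested. This also gives the time course and time of peak effect.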

Mus musculus [2] = test: Anticonvulsant activity in Swiss mouse assessed as protection against seizures at 300 mg/kg, ip dosed 0.25 hrs before initiation of maximal electroconvulsions by maximal electroshock test; assay type: functional; in short: as §1
Mus musculus [3] = test: Anticonvulsant activity in Swiss mouse assessed as protection against seizures at 100 mg/kg, ip dosed 1 hr before initiation of maximal electroconvulsions by maximal electroshock test; assay type: functional; in short: as §1
[4] = Toxicity in ip dosed Swiss mouse assessed as induction of motor performance impairment measured within 60 seconds measured at 0.5 hrs of time to peak effect by Chimney test; assay type: organism-based; settings: in vivo
In short: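 Neurotoxicity was measured i.p. in mice by the chimney test for motor impairment. It was given as the median neurotoxic dose (TD50, mg/kg) at the time of peak effect.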

CYP3A4 = CYP3A4 (Homo sapiens, UniProt P08684); test: Inhibition of human recombinant CYP3A4 assessed as remaining enzyme activity by measuring conversion of luciferin-PPXE into D-luciferin at 25 uM by luminescence CYP3A4 P450-Glo assay relative to untreated control; assay type: ADME; settings: recombinant CYP3A4, probe luciferin-PPXE, read-out: Activity
CYP3A4, sequence (P08684 whole entry): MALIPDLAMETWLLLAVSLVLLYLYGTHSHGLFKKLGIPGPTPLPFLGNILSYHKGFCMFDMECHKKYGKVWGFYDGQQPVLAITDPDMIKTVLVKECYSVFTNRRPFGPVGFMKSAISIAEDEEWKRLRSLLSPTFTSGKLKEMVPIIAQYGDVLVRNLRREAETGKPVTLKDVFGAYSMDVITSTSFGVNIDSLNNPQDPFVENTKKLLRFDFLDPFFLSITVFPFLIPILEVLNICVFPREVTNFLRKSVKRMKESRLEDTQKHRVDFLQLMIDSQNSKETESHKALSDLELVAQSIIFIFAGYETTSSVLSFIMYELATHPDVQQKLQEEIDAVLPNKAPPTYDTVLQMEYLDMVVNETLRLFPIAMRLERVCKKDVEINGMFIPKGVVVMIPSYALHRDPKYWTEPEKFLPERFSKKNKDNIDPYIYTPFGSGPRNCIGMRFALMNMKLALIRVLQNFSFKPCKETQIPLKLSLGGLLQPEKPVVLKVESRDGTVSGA

Rattus norvegicus [5] = species: Rattus norvegicus; test: Inhibition of [3H]BTX binding to sodium channel site 2 in rat cerebral cortex synaptosomes at 100 uM incubated for 60 mins by scintillation counting based radioligand displacement assay; assay type: subcellular
In short: (§2)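 Synaptoneurosomal preparations from rat cerebral cortex were used. The read-out was inhibition of specific [3H]BTX binding to the voltage-sensitive sodium channel (site 2), expressed as % inhibition of control specific binding. Compounds were tested at 1, 10, 100 and 500 μM. Inhibition above 50% was taken as significant.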

Rattus norvegicus [6] = species: Rattus norvegicus; test: Inhibition of [3H]BTX binding to sodium channel site 2 in rat cerebral cortex synaptosomes at 500 uM incubated for 60 mins by scintillation counting based radioligand displacement assay; assay type: subcellular; in short: as §2
Mus musculus [7] = test: Anticonvulsant activity in ip dosed Swiss mouse assessed as protection against seizures measured at 1 hr of time to peak effect by subcutaneous pentylenetetrazole seizure test; assay type: functional
Mus musculus [8] = test: Anticonvulsant activity in Swiss mouse assessed as protection against seizures at 100 mg/kg, ip dosed 1 hr before pentylenetetrazole challenge by subcutaneous pentylenetetrazole seizure test; assay type: functional; in short: as §1
Mus musculus [9] = test: Anticonvulsant activity in Swiss mouse assessed as protection against seizures at 100 mg/kg, ip dosed 2 hrs before initiation of maximal electroconvulsions by maximal electroshock test; assay type: functional; in short: as §1
Mus musculus [10] = test: Anticonvulsant activity in Swiss mouse assessed as protection against seizures at 300 mg/kg, ip dosed 0.25 hrs before pentylenetetrazole challenge by subcutaneous pentylenetetrazole seizure test; assay type: functional; in short: as §1
Liver microsome = test: Drug metabolism in human liver microsomes assessed as metabolite M4 formation at 50 uM in presence of NADPH regeneration system pre-incubated at 37 degC for 5 min and measured 2 hrs after post NADPH system addition by UPLC and LC-MS/MS method; assay type: ADME
In short: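 The compound was incubated 2 h with human liver microsomes. Metabolites were detected by full-scan chromatogram and identified by LC/MS from their [M+H]+ molecular masses.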

Mus musculus [11] = test: Anticonvulsant activity in Swiss mouse assessed as protection against seizures at 300 mg/kg, ip dosed 2 hrs before initiation of maximal electroconvulsions by maximal electroshock test; assay type: functional; in short: as §1
Mus musculus [12] = test: Anticonvulsant activity in Swiss mouse assessed as protection against seizures at 300 mg/kg, ip dosed 1 hr before initiation of maximal electroconvulsions by maximal electroshock test; assay type: functional; in short: as §1
Mus musculus [13] = test: Anticonvulsant activity in Swiss mouse model of 6 Hz psychomotor seizure mode assessed as protection against seizures at 100 mg/kg, ip dosed 2 hrs before 6 Hz electrical stimulation by 6 Hz test; assay type: functional; in short: as §1
Mus musculus [14] = test: Anticonvulsant activity in Swiss mouse assessed as protection against seizures at 100 mg/kg, ip dosed 0.25 hrs before initiation of maximal electroconvulsions by maximal electroshock test; assay type: functional; in short: as §1
Mus musculus [15] = test: Anticonvulsant activity in Swiss mouse model of 6 Hz psychomotor seizure mode assessed as protection against seizures at 100 mg/kg, ip dosed 1 hr before 6 Hz electrical stimulation by 6 Hz test; assay type: functional; in short: as §1
[16] = Protective index, ratio of neurotoxic TD50 in Swiss mouse by Chimney test to anticonvulsant ED50 in Swiss mouse measured at 1 hr of time to peak effect by 6 Hz test by 6 Hz psychomotor seizure test; assay type: toxicity; settings: in vivo, read-out: Ratio TD50/ED50
In short: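 Neurotoxicity (TD50) estimated in mice i.p. by chimney test for motor coordination impairment; protective index calculated as TD50/ED50 for each seizure model.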

Compound: CC(C(=O)N1CCN(c2cccc(C(F)(F)F)c2)CC1)N1C(=O)CCC1=O (racemic)
- Activity (Mus musculus [1]): 100%
- Activity (Mus musculus [2]): 75%
- Activity (Mus musculus [3]): 50%
- TD50 at 0.5 h [4]: > 1500 mg/kg
- activity at 25 µM (CYP3A4): 68.4%
- inhibition (Rattus norvegicus [5]): 37.4%
- inhibition (Rattus norvegicus [6]): 62.3%
- ED50 (Mus musculus [7]): 88.7 mg/kg
- Activity (Mus musculus [8]): 75%
- Activity (Mus musculus [9]): 0%
- Activity (Mus musculus [10]): 100%
- Drug metabolism (Liver microsome): metabolite_detected
- Activity (Mus musculus [11]): 100%
- Activity (Mus musculus [12]): 100%
- Activity (Mus musculus [13]): 100%
- Activity (Mus musculus [14]): 50%
- Activity (Mus musculus [15]): 100%
- selectivity ratio at 1 h [16]: 23.5

From ChEMBL document CHEMBL3580554, “Design, synthesis, and anticonvulsant activity of new hybrid compounds derived from 2-(2,5-dioxopyrrolidin-1-yl)propanamides and 2-(2,5-dioxopyrrolidin-1-yl)butanamides” (J Med Chem, 2015)
